# According to ChEMBL document CHEMBL1208695, “Propenylamide and propenylsulfonamide cephalosporins as a novel class of anti-MRSA beta-lactams” (Bioorg Med Chem Lett, 2010):
# Columns and labels:
# [1] = Inhibition of Staphylococcus epidermidis PBP2
# How it was run: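 Enzyme: purified recombinant PBP2' from Staphylococcus epidermidis, used as the inhibition target.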
# Escherichia coli = assay: Antibacterial activity against Escherichia coli UB1005; format: functional
# Staphylococcus aureus [2] = assay: Antibacterial activity against beta-lactamase deficient Staphylococcus aureus COL; format: functional
# Streptococcus pneumoniae = assay: Antibacterial activity against Streptococcus pneumoniae R6; format: functional
# Staphylococcus aureus [3] = assay: Antibacterial activity against Staphylococcus aureus ATCC 25923; format: functional
# Staphylococcus aureus [4] = assay: Antibacterial activity against Staphylococcus aureus COL expressing beta-lactamase in presence of Sulbactam; format: functional
# Staphylococcus aureus [5] = assay: Antibacterial activity against Staphylococcus aureus 887 expressing beta-lactamase; format: functional
# Staphylococcus aureus [6] = assay: Antibacterial activity against Staphylococcus aureus COL expressing beta-lactamase; format: functional
Structure (SMILES),IC50 [1],MIC (Escherichia coli),MIC (Staphylococcus aureus [2]),MIC (Streptococcus pneumoniae),MIC (Staphylococcus aureus [3]),MIC (Staphylococcus aureus [4]),MIC (Staphylococcus aureus [5]),MIC (Staphylococcus aureus [6])
O=C(CSc1ccc2ccccc2c1)N[C@@H]1C(=O)N2C(C(=O)O)=C(/C=C/CNC(=O)c3cccnc3)CS[C@H]12,31 µM,> 32 µg/mL,4 µg/mL,≤ 0.06 µg/mL,0.13 µg/mL,1 µg/mL,1 µg/mL,> 32 µg/mL
CN(C)CC(=O)NC/C=C/C1=C(C(=O)O)N2C(=O)[C@@H](NC(=O)CSc3ccc4ccccc4c3)[C@H]2SC1,50 µM,> 32 µg/mL,4 µg/mL,≤ 0.06 µg/mL,≤ 0.06 µg/mL,4 µg/mL,1 µg/mL,32 µg/mL
O=C(CSc1ccc2ccccc2c1)N[C@@H]1C(=O)N2C(C(=O)O)=C(/C=C/CNC(=O)C3CC3)CS[C@H]12,–,> 32 µg/mL,1 µg/mL,≤ 0.06 µg/mL,≤ 0.06 µg/mL,–,0.5 µg/mL,16 µg/mL
O=C(CSc1ccc2ccccc2c1)N[C@@H]1C(=O)N2C(C(=O)O)=C(/C=C/CNS(=O)(=O)c3ccccc3)CS[C@H]12,20 µM,> 32 µg/mL,1 µg/mL,≤ 0.06 µg/mL,≤ 0.06 µg/mL,–,2 µg/mL,32 µg/mL
CCS(=O)(=O)NC/C=C/C1=C(C(=O)O)N2C(=O)[C@@H](NC(=O)CSc3ccc4ccccc4c3)[C@H]2SC1,22 µM,> 32 µg/mL,8 µg/mL,≤ 0.06 µg/mL,≤ 0.06 µg/mL,–,2 µg/mL,> 32 µg/mL
O=C(CSc1ccc2ccccc2c1)N[C@@H]1C(=O)N2C(C(=O)O)=C(/C=C/CNS(=O)(=O)c3csc(Cl)c3)CS[C@H]12,2 µM,> 32 µg/mL,1 µg/mL,≤ 0.06 µg/mL,≤ 0.06 µg/mL,1 µg/mL,0.5 µg/mL,16 µg/mL
CN1CCCC1C(=O)NC/C=C/C1=C(C(=O)O)N2C(=O)[C@@H](NC(=O)Cc3ccccc3)[C@H]2SC1 (stereo partly specified),–,> 32 µg/mL,> 32 µg/mL,≤ 0.06 µg/mL,0.25 µg/mL,–,8 µg/mL,> 32 µg/mL
O=C(Cc1ccccc1)N[C@@H]1C(=O)N2C(C(=O)O)=C(/C=C/CNC(=O)c3cccnc3)CS[C@H]12,–,> 32 µg/mL,> 32 µg/mL,≤ 0.06 µg/mL,≤ 0.06 µg/mL,–,–,> 32 µg/mL
O=C(Cc1ccccc1)N[C@@H]1C(=O)N2C(C(=O)O)=C(/C=C/CNS(=O)(=O)c3ccccc3)CS[C@H]12,–,> 32 µg/mL,> 32 µg/mL,0.13 µg/mL,0.5 µg/mL,–,16 µg/mL,> 32 µg/mL
O=C(Cc1ccccc1)N[C@@H]1C(=O)N2C(C(=O)O)=C(/C=C/CNS(=O)(=O)c3csc(Cl)c3)CS[C@H]12,–,> 32 µg/mL,32 µg/mL,≤ 0.06 µg/mL,0.13 µg/mL,–,2 µg/mL,> 32 µg/mL
CO/N=C(\C(=O)N[C@@H]1C(=O)N2C(C(=O)O)=C(/C=C/CNC(=O)C3CCCN3C)CS[C@H]12)c1csc(N)n1 (stereo partly specified),> 500 µM,1 µg/mL,> 32 µg/mL,≤ 0.06 µg/mL,2 µg/mL,–,8 µg/mL,> 32 µg/mL
CO/N=C(\C(=O)N[C@@H]1C(=O)N2C(C(=O)O)=C(/C=C/CNC(=O)c3cccnc3)CS[C@H]12)c1csc(N)n1,> 500 µM,0.25 µg/mL,> 32 µg/mL,≤ 0.06 µg/mL,4 µg/mL,–,8 µg/mL,> 32 µg/mL
CO/N=C(\C(=O)N[C@@H]1C(=O)N2C(C(=O)O)=C(/C=C/CNS(=O)(=O)c3cccnc3)CS[C@H]12)c1csc(N)n1,235 µM,1 µg/mL,> 32 µg/mL,≤ 0.06 µg/mL,1 µg/mL,–,2 µg/mL,> 32 µg/mL
Nc1nc(/C(=N/O)C(=O)N[C@@H]2C(=O)N3C(C(=O)O)=C(/C=C/CNS(=O)(=O)c4ccccc4)CS[C@H]23)c(Cl)s1,6 µM,> 32 µg/mL,8 µg/mL,0.25 µg/mL,0.5 µg/mL,–,1 µg/mL,16 µg/mL
Nc1nc(/C(=N/O)C(=O)N[C@@H]2C(=O)N3C(C(=O)O)=C(/C=C/CNS(=O)(=O)c4cccnc4)CS[C@H]23)c(Cl)s1,12 µM,16 µg/mL,16 µg/mL,≤ 0.06 µg/mL,2 µg/mL,–,4 µg/mL,32 µg/mL
CN1CCCC1C(=O)NC/C=C/C1=C(C(=O)O)N2C(=O)[C@@H](NC(=O)CSc3ccc4ccccc4c3)[C@H]2SC1 (stereo partly specified),–,> 32 µg/mL,4 µg/mL,0.13 µg/mL,0.13 µg/mL,1 µg/mL,1 µg/mL,> 32 µg/mL
CC1(C)S[C@@H]2[C@H](NC(=O)[C@H](N)c3ccc(O)cc3)C(=O)N2[C@H]1C(=O)O [AMOXICILLIN],–,8 µg/mL,32 µg/mL,≤ 0.06 µg/mL,0.25 µg/mL,–,32 µg/mL,> 32 µg/mL
CC(=O)OCC1=C(C(=O)O)N2C(=O)[C@@H](NC(=O)Cc3cccs3)[C@H]2SC1 [CEPHALOTHIN],–,8 µg/mL,> 32 µg/mL,0.125 µg/mL,0.25 µg/mL,–,0.5 µg/mL,> 32 µg/mL
